Experiments:
[1] = tested on: THP-1; test: Cytotoxicity against human THP1 cells after 72 hrs by WST1 assay; type: cell-based; conditions: THP-1, 72 h
Summary of the method: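 Cells were kept in RPMI 1640 with 10% FBS, 2 mM L-glutamine, penicillin/streptomycin and 10 µM 2-mercaptoethanol at 37 °C, 5% CO2, and seeded at 2.5 × 10^4 cells/well. Samples were tested at 250 µg/mL final for 72 h. WST-1 was added for a further 1–2 h, then A450 was read. Controls were 10 µM camptothecin and 0.1% DMSO.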

[2] = tested on: Pseudomonas aeruginosa; test: Antibacterial activity against Pseudomonas aeruginosa after 18 hrs; type: functional, organism-based
Summary of the method: (§1)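 Strains first grown on Mueller-Hinton agar, then in Mueller-Hinton broth with CaCl2/MgCl2 for 18 h at 37 °C. Serial dilutions were made (K. pneumoniae and P. aeruginosa […]) and equilibrated 30 min at 37 °C. Cultures were added to the samples, shaken 18 h at 37 °C and 60% humidity, and read at OD650. Controls were no inhibitor and 50 µg/mL streptomycin.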

[3] = tested on: Streptococcus pneumoniae; test: Antibacterial activity against Streptococcus pneumoniae after 18 hrs; type: functional, organism-based; summary of the method: as §1
[4] = tested on: Staphylococcus aureus; test: Antibacterial activity against Staphylococcus aureus after 18 hrs; type: functional, organism-based; summary of the method: as §1
[5] = Selectivity ratio of IC50 for human THP1 cells to IC50 for Streptococcus pneumoniae; type: ADME, cell-based, THP-1
[6] = Selectivity ratio of IC50 for Pseudomonas aeruginosa to IC50 for Staphylococcus aureus; type: functional
[7] = tested on: Klebsiella pneumoniae; test: Antibacterial activity against Klebsiella pneumoniae after 18 hrs; type: functional, organism-based; summary of the method: as §1
[8] = Selectivity ratio of IC50 for human THP1 cells to IC50 for Staphylococcus aureus; type: ADME, cell-based, THP-1
[9] = Selectivity ratio of IC50 for Klebsiella pneumoniae to IC50 for Staphylococcus aureus; type: functional

SMILES: CCCCCCCCCCCC(=O)O[C@H]1[C@@H](O[C@@]2(CO)O[C@@H](CO)[C@H](O)[C@H]2O)O[C@H](CO)[C@@H](O)[C@@H]1OC(=O)C=C(C)C [PHYSALOSIDE A]
- IC50 [1]: > 800 µM
- IC50 [2]: > 413 µM
- IC50 [3]: 57 µM
- IC50 [4]: 52 µM
- selectivity ratio [5]: > 10
- Ratio IC50 [6]: > 8
- IC50 [7]: > 413 µM
- selectivity ratio [8]: > 10
- Ratio IC50 [9]: > 8
